Test results: ChEMBL document CHEMBL1149047, “New teleocidin-related metabolites, (-)-7-geranylindolactam V and blastmycetin F, from Streptoverticillium blastmyceticum” (J Nat Prod, 1994)

Key:
[1] = system: HeLa; assay: Tumor promoter activity in human HeLa cells assessed as enhancement of incorporation of 32Pi into phospholipid per mg of protein at 10 nM; type: ADME, cell-based; conditions: 0.01 µM
Procedure, shortened: (§1)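 HeLa cells treated with compound in 0.2% DMSO (vehicle control). Radioactive inorganic phosphate (32Pi) uptake into phospholipids measured by a previously reported method with slight modifications. Results given as cpm per mg protein relative to the DMSO control, with standard deviation. Compound tested at 10^-10 to 10^-7 M.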

[2] = system: HeLa; assay: Tumor promoter activity in human HeLa cells assessed as enhancement of incorporation of 32Pi into phospholipid per mg of protein at 0.1 nM; type: ADME, cell-based; conditions: 0.0001 µM; procedure, shortened: as §1
[3] = system: HeLa; assay: Tumor promoter activity in human HeLa cells assessed as enhancement of incorporation of 32Pi into phospholipid per mg of protein at 1 nM; type: ADME, cell-based; conditions: 0.001 µM; procedure, shortened: as §1
[4] = system: HeLa; assay: Tumor promoter activity in human HeLa cells assessed as enhancement of incorporation of 32Pi into phospholipid per mg of protein at 0.1 uM; type: ADME, cell-based; procedure, shortened: as §1
[5] = Displacement of [3H]TPA from phorbol ester receptor in ICR mouse epidermal particulate
Procedure, shortened: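 Competition for specific [3H]-TPA binding to a particulate fraction from dorsal epidermis of female ICR mice, by the cold Me2CO filter method with slight modifications. IC50 (concentration giving 50% inhibition) found by probit analysis. Because IC50 drifts between particulate preparations, all compounds were run together on one fraction. Value reported as log 1/M.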

pIC50 [5]	Compound	relative 32Pi incorporation [1]	relative 32Pi incorporation [2]	relative 32Pi incorporation [3]	relative 32Pi incorporation [4]
	C=C[C@@]1(C)CC[C@](C)(C(C)C)c2cc3c4c(c[nH]c4c21)C[C@@H](CO)NC(=O)[C@H](C(C)C)N3C	6.72	1.19	1.82	7.46
8.05	CC(C)=CCC/C(C)=C/Cc1ccc2c3c(c[nH]c13)C[C@@H](CO)NC(=O)[C@H](C(C)C)N2C	2.61	0.97	1.41	6.64
	C=C[C@](C)(CCC=C(C)C)c1ccc2c3c(c[nH]c13)C[C@@H](CO)NC(=O)[C@H](C(C)C)N2C	4.59	1.05	1.57	8.36
